Reference: ChEMBL document CHEMBL2040734, “Benzothiazoles: search for anticancer agents” (2012)

Columns and labels:
Type in all cases: functional
OVCAR-8 = assay: Cytotoxicity against human OVCAR8 cells assessed as cell growth at 0.01 uM after 48 hrs by sulforhodamine B assay; conditions: OVCAR-8, 48 h, read-out: Activity
PC-3 = assay: Cytotoxicity against human PC3 cells assessed as cell growth at 0.01 uM after 48 hrs by sulforhodamine B assay; conditions: PC-3, 48 h, read-out: Activity
DU-145 = assay: Cytotoxicity against human DU145 cells assessed as cell growth at 0.01 uM after 48 hrs by sulforhodamine B assay; conditions: DU-145, 48 h, read-out: Activity
How it was run: (§1)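 NCI-60 five-dose screen. Cells were grown in RPMI 1640 with 5% FBS and 2 mM L-glutamine and preincubated 24 h. Compound (DMSO stock) was tested at 0.01, 0.1, 1, 10 and 100 µM for 48 h at 37 °C. Cells were fixed in situ with cold TCA (final 10%) and stained with 0.4% SRB. A515 was read, and percent growth was calculated against time-zero and control plates.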

SK-MEL-28 = assay: Cytotoxicity against human SK-MEL-28 cells assessed as cell growth at 0.1 uM after 48 hrs by sulforhodamine B assay; conditions: SK-MEL-28, 48 h, read-out: Activity
ACHN = assay: Cytotoxicity against human ACHN cells assessed as cell growth at 0.1 uM after 48 hrs by sulforhodamine B assay; conditions: read-out: Activity; how it was run: as §1
RXF 393 = assay: Cytotoxicity against human RXF393 cells assessed as cell growth at 0.1 uM after 48 hrs by sulforhodamine B assay; conditions: RXF 393, 48 h, read-out: Activity
SN12C = assay: Cytotoxicity against human SN12C cells assessed as cell growth at 0.1 uM after 48 hrs by sulforhodamine B assay; conditions: read-out: Activity
SF-295 = assay: Cytotoxicity against human SF295 cells assessed as cell growth at 100 uM after 48 hrs by sulforhodamine B assay; conditions: SF-295, 48 h, read-out: Activity
HL-60(TB) = assay: Cytotoxicity against human HL-60(TB) cells assessed as cell growth at 1 uM after 48 hrs by sulforhodamine B assay; conditions: HL-60, 48 h, read-out: Activity
How it was run: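 NCI five-dose screen on the HL-60(TB) leukaemia line, grown in RPMI 1640 with 5% FBS and 2 mM L-glutamine and plated for 24 h before dosing. DMSO stocks were diluted in medium. Cells were exposed 48 h at 37 °C, then settled cells were fixed in 16% TCA (final) and stained with SRB, absorbance 515 nm. Percent growth = (Ti−Tz)/(C−Tz)×100, or (Ti−Tz)/Tz×100 when Ti<Tz.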

RPMI-8226 = assay: Cytotoxicity against human RPMI8226 cells assessed as cell growth at 1 uM after 48 hrs by sulforhodamine B assay; conditions: RPMI-8226, 48 h, read-out: Activity
NCI-H460 = assay: Cytotoxicity against human NCI-H460 cells assessed as cell growth at 1 uM after 48 hrs by sulforhodamine B assay; conditions: NCI-H460, 48 h, read-out: Activity
UACC-62 = assay: Cytotoxicity against human UACC62 cells assessed as cell growth at 1 uM after 48 hrs by sulforhodamine B assay; conditions: UACC-62, 48 h, read-out: Activity
MDA-MB-231 = assay: Cytotoxicity against human MDA-MB-231 cells assessed as cell growth at 1 uM after 48 hrs by sulforhodamine B assay; conditions: MDA-MB-231, 48 h, read-out: Activity
[1] = Cytotoxicity against human Hs 578T cells assessed as cell growth at 1 uM after 48 hrs by sulforhodamine B assay; conditions: read-out: Activity
How it was run: (§2)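 Five-dose NCI panel run at 0.01, 0.1, 1, 10 and 100 µM. Cells were in RPMI 1640 with 5% FBS and 2 mM L-glutamine, seeded at 5000–40,000 cells/well and pre-incubated 24 h. Drug was diluted from a DMSO stock into medium with 50 µg/ml gentamicin. Exposure was 48 h at 37 °C, 5% CO2. Cells were fixed with cold TCA and stained with 0.4% SRB, read at 515 nm. Percent growth came from time-zero, control and test absorbances.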

LOX IMVI = assay: Cytotoxicity against human LOXIMVI cells assessed as cell growth at 10 uM after 48 hrs by sulforhodamine B assay; conditions: read-out: Activity
EKVX = assay: Cytotoxicity against human EKVX cells assessed as cell growth at 100 uM after 48 hrs by sulforhodamine B assay; conditions: read-out: Activity; how it was run: as §2
HCT-116 = assay: Cytotoxicity against human HCT116 cells assessed as cell growth at 10 '-5 M after 48 hrs by sulforhodamine B assay; conditions: HCT-116, 48 h, read-out: Activity
How it was run: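 Primary one-dose screen across the NCI 60-line panel at 10 µM. Cells were grown in RPMI 1640 with 5% FBS and 2 mM L-glutamine and held 24 h before drug. Drug was diluted from a DMSO concentrate. Exposure was 48 h at 37 °C, 5% CO2. Cells were fixed with TCA and stained with SRB, with absorbance read at 515 nm. Percent growth was calculated against time-zero and untreated control.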

UACC-257 = assay: Cytotoxicity against human UACC257 cells assessed as cell growth at 10 '-5 M after 48 hrs by sulforhodamine B assay; conditions: UACC-257, 48 h, read-out: Activity
SK-OV-3 = assay: Cytotoxicity against human SKOV3 cells assessed as cell growth at 10 '-5 M after 48 hrs by sulforhodamine B assay; conditions: SK-OV-3, 48 h, read-out: Activity
TK-10 = assay: Cytotoxicity against human TK10 cells assessed as cell growth at 10 '-5 M after 48 hrs by sulforhodamine B assay; conditions: TK-10, 48 h, read-out: Activity
NCI-H226 [2] = assay: Growth inhibition of human NCI-H226 cells after 48 hrs by sulforhodamine B assay; conditions: NCI-H226, 48 h
How it was run: (§3)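 Adherent NCI-60 lines were grown in RPMI 1640 with 5% FBS and 2 mM L-glutamine, plated at 5000–40,000 cells/well and preincubated 24 h. They were then exposed to five concentrations (0.01–100 µM, from a DMSO stock) for 48 h at 37 °C, 5% CO2. Cells were fixed with cold TCA (10% final, 60 min, 4 °C) and stained with 0.4% SRB. Dye was solubilized in 10 mM Tris base and A515 read. GI50 was derived from time-zero, control and treated absorbances.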

MDA-MB-468 = assay: Growth inhibition of human MDA-MB-468 cells after 48 hrs by sulforhodamine B assay; conditions: MDA-MB-468, 48 h; for CC50: read-out: LC50 (the source's name); how it was run: as §3
NCI-H226 [3] = assay: Cytotoxicity against human NCI-H226 cells assessed as cell growth at 10 '-5 M after 48 hrs by sulforhodamine B assay; conditions: NCI-H226, 48 h, read-out: Activity
IGROV-1 = assay: Cytotoxicity against human IGROV1 cells assessed as cell growth at 0.01 uM after 48 hrs by sulforhodamine B assay; conditions: IGROV-1, 48 h, read-out: Activity
OVCAR-5 = assay: Cytotoxicity against human OVCAR5 cells assessed as cell growth at 0.01 uM after 48 hrs by sulforhodamine B assay; conditions: OVCAR-5, 48 h, read-out: Activity

Row | Structure (SMILES) | growth at 0.01 µM (OVCAR-8) [%] | growth at 0.01 µM (PC-3) [%] | growth at 0.01 µM (DU-145) [%] | growth at 0.1 µM (SK-MEL-28) [%] | growth at 0.1 µM (ACHN) [%] | growth at 0.1 µM (RXF 393) [%] | growth at 0.1 µM (SN12C) [%] | growth at 100 µM (SF-295) [%] | growth at 1 µM (HL-60(TB)) [%] | growth at 1 µM (RPMI-8226) [%] | growth at 1 µM (NCI-H460) [%] | growth at 1 µM (UACC-62) [%] | growth at 1 µM (MDA-MB-231) [%] | growth at 1 µM [1] [%] | growth at 10 µM (LOX IMVI) [%] | growth at 100 µM (EKVX) [%] | growth at 10 µM (HCT-116) [%] | growth at 10 µM (UACC-257) [%] | growth at 10 µM (SK-OV-3) [%] | growth at 10 µM (TK-10) [%] | also measured
1 | Cc1ccc2nc(Nc3c(C)cccc3C)sc2c1 | 103 | 102 | 104 | 92 | 105 | 85 | 86 | 14 | 56 | 75 | 81 | 52 | 37 | 64 | 23 | 53 | 19.4 | 56.1 | 47.1 | 61.3 | GI50 (NCI-H226 [2]): > 100000 nM; LC50 (NCI-H226 [2]): > 100000 nM; TGI (NCI-H226 [2]): > 100000 nM; GI50 (MDA-MB-468): 330 nM; TGI (MDA-MB-468): > 100000 nM; CC50 (MDA-MB-468): > 100000 nM; growth at 10 µM (NCI-H226 [3]): 69.7%; growth at 0.01 µM (IGROV-1): 107%; growth at 0.01 µM (OVCAR-5): 93%
2 | Clc1cccc(Cl)c1Nc1nc2cccc(Cl)c2s1 | 101 | 96 | 106 | 94 | 98 | 73 | 85 | -51 | 63 | 46 | 67 | 51 | 17 | 49 | -83 | -73 | -87.1 | -33.3 | 6.87 | -35.7 | GI50 (NCI-H226 [2]): 1180 nM; LC50 (NCI-H226 [2]): 6950 nM; TGI (NCI-H226 [2]): 2860 nM; GI50 (MDA-MB-468): 343 nM; TGI (MDA-MB-468): 1740 nM; CC50 (MDA-MB-468): 5790 nM; growth at 10 µM (NCI-H226 [3]): -40.8%; growth at 0.01 µM (IGROV-1): 114%; growth at 0.01 µM (OVCAR-5): 102%
